Source: ChEMBL document CHEMBL3232738, “Arabinose 5-phosphate isomerase as a target for antibacterial design: studies with substrate analogues and inhibitors” (2014)
Values after ≈ are worked out from the molar mass of the structure shown. Active and inactive are the calls of the source. The calls are words filed in the database; no cut-off is given here.

Key:
[1] = system: Pseudomonas aeruginosa; test: Antibacterial activity against Pseudomonas aeruginosa PAO1 ATCC 15692 after 18 to 20 hrs by broth microdilution test; assay type: functional
Summary of the method: (§1)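 Broth microdilution in Mueller–Hinton broth: compounds in triplicate serial dilutions from 2 mM downward, inoculum about 5 × 10⁵ cfu mL⁻¹, 18–20 h at 37 °C. MIC was taken as the lowest concentration inhibiting growth. The wild-type strain was run without glucose 6-phosphate.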

[2] = system: Escherichia coli; test: Antibacterial activity against Escherichia coli K-12 BW25113 after 18 to 20 hrs by broth microdilution test in presence of glucose-6-phosphate; assay type: functional
Summary of the method: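 For E. coli BW25113, broth microdilution was run with glucose 6-phosphate added. Conditions: Mueller–Hinton broth, triplicate concentrations from 2 mM downward, about 5 × 10⁵ cfu mL⁻¹ inoculum, 18–20 h at 37 °C. MIC was the lowest concentration inhibiting growth.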

[3] = system: Escherichia coli; test: Antibacterial activity against Escherichia coli K-12 BW25113 after 18 to 20 hrs by broth microdilution test; assay type: functional; summary of the method: as §1
[4] = system: Escherichia coli; test: Antibacterial activity against Escherichia coli AS19 after 18 to 20 hrs by broth microdilution test
[5] = system: Pseudomonas aeruginosa; test: Binding affinity to Pseudomonas aeruginosa KdsD expressed Escherichia coli at 5 mM after 2 to 3 days by STD-NMR analysis
Summary of the method: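 N-His6 Pa-KdsD was expressed in E. coli M15/pREP4 (0.5 mM IPTG, 4 h), Ni-NTA purified (>95%). Ligand at 5 mM with enzyme in PBS pH 7.0, 25 °C, sampled after 0, 2 and 3 days. STD: 50 ms Gaussian pulses, 3 s saturation, on-resonance 7.9 ppm, off-resonance 40 ppm, 2 ms T1ρ filter; free-ligand reference spectra.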

Row | SMILES | MIC [1] [µM] | MIC [2] [µM] | MIC [3] [µM] | MIC [4] [µM] | Activity [5]
1 | NC(=O)[C@H](O)[C@H](O)COP(=O)(O)O |  |  |  |  | Active
2 | CO[C@@H]1O[C@H](C(=O)O)[C@@H](O)[C@@H]1O | > 2000 | > 2000 | > 2000 | 250 (≈ 44.5 µg/mL) | Active
3 | CO[C@H]1O[C@H](C(=O)O)[C@@H](O)[C@@H]1O | > 2000 | > 2000 | > 2000 | 250 (≈ 44.5 µg/mL) | Active
4 | CC(=O)O[C@H](COP(=O)(O)O)[C@@H](O)C(=O)NO |  |  |  |  | Active
5 | O=C(NO)[C@H](O)[C@H](O)COP(=O)(O)O |  |  |  |  | Active

More lines, now with the values ahead:

Row | MIC [1] [µM] | MIC [2] [µM] | MIC [3] [µM] | MIC [4] [µM] | Activity [5] | SMILES
6 | > 2000 | > 2000 | > 2000 | 250 (≈ 61 µg/mL) |  | CO[C@H]1O[C@H](COP(=O)(O)O)[C@@H](O)[C@@H]1O
7 | > 2000 | > 2000 | > 2000 | 250 (≈ 61 µg/mL) |  | CO[C@@H]1O[C@H](COP(=O)(O)O)[C@@H](O)[C@@H]1O
